The record followed here is the EternaBench riboswitch data.

The test system of the data set is MS2 coat protein. Briefly: apparent Kd, MS2 coat protein; higher = weaker binding; RNA-MaP array; FMN 200 µM where present. A digest of the protocol:
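Designs were transcribed by stalled E. coli RNA polymerase on Illumina sequencing-chip clusters. They were titrated with SNAP-549-labelled MS2 coat protein from 0.7 or 1.5 nM, doubling to 3 µM, in 100 mM Tris-HCl pH 7.5, 80 mM KCl, 4 mM MgCl2, BSA, DTT, yeast tRNA and Tween-20, without and then with constant ligand. The apparent Kd is the median of filtered per-cluster fits after normalisation of green signal to red-channel RNA signal and control-cluster median Fmax.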

Where [1] appears, read: designed as: OFF switch for flavin mononucleotide, no ligand.
The mark [2] stands for this setting: ligand present: flavin mononucleotide, designed as: OFF switch for flavin mononucleotide.
Where [3] appears, read: designed as: ON switch for flavin mononucleotide, no ligand.
Where [4] appears, read: ligand present: flavin mononucleotide, designed as: ON switch for flavin mononucleotide.

A word on the apparent Kd: it is a dissociation constant that holds for the conditions of the assay. On to “GGUGCGUCUGUGAGGAUAUGCUGGUCCUUGGCUCGGCAGAAGGCACAUGAGGAUCACCCAUGUGGUGUCGUGCC”, for which the “apparent Kd” value under setting [1] came to 18.5 nM and the “apparent Kd” value under setting [2] is 34.6 nM.

On to “ACUGUCCGAGAGAAGGGAACAUGAGGAUCACCCAUGUUACCUCACCCGGUGACGGAACUCCAAGUUCAGGAUAUCUCGAGCGGU”, for which the “apparent Kd” value under setting [1] turned out to be 7.09 nM and the “apparent Kd” value under setting [2] was determined as 12.6 nM.

Take “UAGAAGUCAGGAUAUCCAUGGCGGCACUUGCGUGGUGGCGUGGAGAAGGGACAUGAGGAUCACCCAUGUAAAGA”: the “apparent Kd” value is 54.4 nM under setting [1] and 42 nM under setting [2].

Regarding “UUUUUGUGAGGAUAUCAGUAGUAGAACAAUAGUACUACUACUGAGAAGGCACAUGAGGAUCACCCAUGUUCCUC”, the “apparent Kd” value under setting [1] was 58.1 nM and the “apparent Kd” value under setting [2] came out at 325 nM.

“CCAUGACCGUAAGCGAUUACCACAUGAGGAUCACCCAUGUACAGAAGGCGGACGUCAUUAUGAACCGAGGAUAUGUACCAGGGU”: the “apparent Kd” value is 92.2 nM under setting [1] and 12.1 nM under setting [2].

Regarding “GUAGCAUACCGAGGAUAUUCAACGACAAAGUCGACAUGAGGAUCACCCAUGUGGCGAAAGCCUUGGGAGAAGGCGGAAUGCUAC”, the “apparent Kd” value by setting is: under setting [3], 16.5 nM; under setting [4], 11.1 nM.

Consider “ACAUGAGGAUCACCCAUGUGGACAUAGGAUAUUGGUGAUCAGGCGUGUUAUACAGGAUAGGUCUGCGAGAAGGGUGUACGUUGC”, for which the “apparent Kd” value by setting is: under setting [3], 588 nM; under setting [4], 295 nM.

For the sequence “AUGAGGUUAGGAUAUACAUGAGGAUCACCCAUGUUGGAGAAGGAAAUGUAAGUAGCGAGUAGAAGGAACGGAGC”, the “apparent Kd” value was found to be 47 nM under setting [1] and 43.4 nM under setting [2].

As to “GAGGAUAGAGGAUAUGCAUAGAUACGGAUUCGUGUAGUACUACAUGAGGAUCACCCAUGUAGAAGGCUGUCCUG”, the “apparent Kd” value reads like this: under setting [1], 14.3 nM; under setting [2], 22.1 nM.

Consider “ACUAUACGAGGAUAUACUGACGGGCCUCAGGCGUCCAUGAGACAUGAGGAUCACCCAUGUAGAAGGCGUAUACU”, for which the “apparent Kd” value is 174 nM under setting [1] and 52 nM under setting [2].

Take “AAUCCACAUGAGGAUCACCCAUGUCAGGAUAUACGCAUCGGACCGAUCGGCUGUUUGGGUAGAAGGGACGUGCA”: the “apparent Kd” value under setting [1] worked out at 16 nM and the “apparent Kd” value under setting [2] was 16.1 nM.

For the sequence “GGAGCAUAUCAAUACAUGAGGAUCACCCAUGUCGAAUGAUAUGAGGAUAUGCAUCGGAAAACGAUGUAGAAGGCAUAGUGCUCC”, the “apparent Kd” value is 9.14 nM under setting [3] and 5.58 nM under setting [4].

With “GAGAAGUCAGGAUAUCCAUGGCGGCACUUGCGUGGUGGCGUGGAGAAGGGACAUGAGGAUCACCCAUGUAAAGU”, the “apparent Kd” value under setting [1] was 49.8 nM and the “apparent Kd” value under setting [2] was found to be 39.1 nM.

As for “AAAAAGUGAGGAUAUGCGCUGUCCUGUAGACACGAGCAGUCGUAGAAGGCACAUGAGGAUCACCCAUGUUUAAA”, the “apparent Kd” value was found to be 27.6 nM under setting [1] and 20.2 nM under setting [2].

As to “CGUAAGAUGCAGAAGGUGUUAGCUAGAGCUACGACAUGAGGAUCACCCAUGUACUAGAAACAGUACAAGGAUAUGCAUCUUACA”, the “apparent Kd” value under setting [3] was 17.3 nM and the “apparent Kd” value under setting [4] is 5.75 nM.

Regarding “GCGUAAGAACAGAAGGGUAGACAUGAGGAUCACCCAUGUAAACAUGGAUGCAGGAUAUGUUAUAAUUGAGAUUCAUAAAUUCGC”, the “apparent Kd” value was 130 nM under setting [3] and 106 nM under setting [4].

Regarding “GAUUGACAUGAGGAUCACCCAUGUGAGGAUAUCGGCUGGACCGUGUUGGCUUGCCUUUCGAGAAGGCGCAUAGG”, the “apparent Kd” value under setting [1] was determined as 37.7 nM and the “apparent Kd” value under setting [2] came to 42 nM.

With “GUAGCAAUCGGAGGAUAUGGGUUAUACAUGAGGAUCACCCAUGUUAAUUUACUAGAAGGCCGAUUGCUACAAGAGCGAAAGCUC”, the “apparent Kd” value was determined as 10.8 nM under setting [3] and 5.7 nM under setting [4].

Take “AGUGUCAUCGAGAAGGCCUCAACAUGAGGAUCACCCAUGUUGUAAUAUGGGAGGAUAUCGAUGAUACAGCUACGUUUCGUAGCG”: the “apparent Kd” value reads like this: under setting [3], 19.9 nM; under setting [4], 5.82 nM.

Turning to “GUGAACCGUAGGUCGUUGGCUGCACAGGAUAUGAAGGCGUACAUGAGGAUCACCCAUGUUCCCUAUCAGAAGGGUGACAGGAAA”, the “apparent Kd” value runs as follows: under setting [3], 6.81 nM; under setting [4], 5.41 nM.

As to “GCUGGACAUGAGGAUCACCCAUGUGAGGAUAUCGGCUGGUACGUGUUGGCUGGCAUCUCGAGAAGGCACAUAGU”, the “apparent Kd” value under setting [1] was 32.8 nM and the “apparent Kd” value under setting [2] came to 42.4 nM.

With “CAGUGCUGUUGAGAGGAUAUGCGGUGAUGGACAUGAGGAUCACCCAUGUUAGCGACAGCGUUACGGCAGAAGGCUCUACCCACUG”, the “apparent Kd” value was determined as 49.4 nM under setting [3] and 22.4 nM under setting [4].

Regarding “GCACGCUGGCGAGGAUAUAGACAUGAGGAUCACCCAUGUGGCGCACAUCGGGCCCUAGUCCUCAGCUAGAAGGCGCCUGUGAUA”, the “apparent Kd” value reads like this: under setting [1], 328 nM; under setting [2], 228 nM.

Take “GAUUGUUUUUAGAAGGUGCCGACGAGAGUCGCAACAUGAGGAUCACCCAUGUGUCGGUGACGACGCAAGGAUAUGGAGGUGGUU”: the “apparent Kd” value reads like this: under setting [3], 174 nM; under setting [4], 79.8 nM.

With “AGCUACGUUUCGUAGCAGUGUCAUCGAGAAGGCUCAUUAACAUGAGGAUCACCCAUGUAUUCAUGGGAGGAUAUCGAUGAUACA”, the “apparent Kd” value runs as follows: under setting [3], 131 nM; under setting [4], 9.22 nM.

On to “AAUUAUUGAUGAGGAUAUUGUGGUGAAACACGACAAGAAGGCAUUAUACACAUGAGGAUCACCCAUGUGAGCCUGAUGCAUAUA”, for which the “apparent Kd” value is 16.6 nM under setting [1] and 22.2 nM under setting [2].

As for “UCGUUUAUACAAGGAUAUCAAUUAUAGCUAAAUUCAACAUGAGGAUCACCCAUGUAACUAUGGAGUGAGAAGGUGUAAUGACUU”, the “apparent Kd” value runs as follows: under setting [3], 514 nM; under setting [4], 302 nM.

For the sequence “GCAGCAUAGUUUACUAACUGUUACAUGAGGAUCACCCAUGUUUAGGAUAUGGUCUGGAUUACAGGCCAGAAGGGAACAAGCUGC”, the “apparent Kd” value under setting [1] was determined as 14.6 nM and the “apparent Kd” value under setting [2] was 12.3 nM.

For “UAAUCUCAGAUAGGAUAUAUAGGAUGAUUUAAGACCGAACAUGAGGAUCACCCAUGUGAUUAUUCGUAGAAGGAUCAAUGACCC”, the “apparent Kd” value was 122 nM under setting [3] and 114 nM under setting [4].

As for “GCCUCAUAGUAGAAGGGACUUAGACAGUAAAGUUUAUAGAGGAAAUAACAUGAGGAUCACCCAUGUCAGGAUAUACUAAGAGGC”, the “apparent Kd” value reads like this: under setting [1], 7.42 nM; under setting [2], 9.47 nM.

As to “AAGUGGUUUAUAUAUUUAGAUAUCAGAAGGCGUGACAUGAGGAUCACCCAUGUGGACUAACAUGACGAGGAUAUGACUAAUUGU”, the “apparent Kd” value is, setting by setting: under setting [1], 30.4 nM; under setting [2], 39.8 nM.

As to “CCAAUUCUGGCAUCCUUAUUACAUGAGGAUCACCCAUGUUGUGAGGAUAUCCCAACCCACGGUCAGGAGAAGGCACAAAGAGGG”, the “apparent Kd” value under setting [1] is 4.9 nM and the “apparent Kd” value under setting [2] worked out at 5.01 nM.

With “GGACGGUUUGUCAGGAUAUGCUCUACCUCGGUAGAGCAGAAGGGACAUGAGGAUCACCCAUGUGAAAACUGUUC”, the “apparent Kd” value under setting [1] was 22.8 nM and the “apparent Kd” value under setting [2] worked out at 25.2 nM.

As for “GUGUACGGAGGAUAUAUGUGGCGAGCAUACGCUCGAGCUUCACAUGAGGAUCACCCAUGUAGAAGGCUGUGCAC”, the “apparent Kd” value by setting is: under setting [1], 19 nM; under setting [2], 102 nM.

As to “GCCCAGCUAGGAUAUCGCACUGCAGACAUGAGGAUCACCCAUGUGAUGAGGUCUGAAUCCCGAGAAGGAGCAUGGA”, the “apparent Kd” value runs as follows: under setting [1], 17.8 nM; under setting [2], 41.7 nM.

On to “CUUAGUUUGUAGAAGGGUGACAUGAGGAUCACCCAUGUGCGUCGCCUGGAAGACCAGGGUACGCCACAGGAUAUACAAAGUAAG”, for which the “apparent Kd” value reads like this: under setting [3], 46.7 nM; under setting [4], 23.1 nM.
